Screens as filed in PubChem.
Compounds with a hit are over-represented: about 1.3% of the library has one in this group of screens.
MT1-MMP act inh = inhibitors of human MT1-MMP activation | P50281 | HT1080 RFP-PRO-GFP cells, GFP/RFP ratio fluorescence, overnight; percent of plate control window, DMSO zero | GFP/RFP ratio change, % at 20 µM | actives 0.061% (n = 360,000) | AID 651647;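 active means GFP/RFP ratio change of at least 30% with cell ATP level not reduced by more than half and red fluorescence within 50% of control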
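Compound: 20 µM single dose, 1% DMSO / System: HT1080 RFP-PRO-GFP cells / Controls: DMSO and RFP-L50D-GFP cell wells / Read-out basis: GFP/RFP fluorescence ratio / Schedule: overnight compound exposure at 37 °C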
Efflux pump inh = inhibitors of Candida antifungal efflux pumps expressed in yeast; S. cerevisiae Candida pump triplex, Nile Red efflux; inhibition, % at 10 µM; actives 0.44% (n = 330,000); AID 485275;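 active means plate passing quality check with inhibition over a set limit, or well fluorescence over plate mean plus 4 SD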;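 further: Nile Red retained in pooled yeast measured as flow cytometry median fluorescence; 0% = buffer negative control and 100% = Enniatin B positive control; higher means more Nile Red kept so more efflux inhibition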
H9c2 TAG inh = triacylglycerol accumulation inhibition; H9c2 cells, Nile Red lipid (TAG) fluorescence; cells loaded with 200 µM oleic acid; inhibition, % at 12.5 µM; actives 0.66% (n = 230,000); AID 651582;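 active means pattern-corrected inhibition of lipid staining of at least 50% with the nuclear-stain viability signal not falling by more than 50%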;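 further: 0% = DMSO wells and 100% = triacsin C control wells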
HGIII-sPLA2 inh = Blocks human group III sPLA2 activity | Q9NZ20 | QFRET BODIPY PC-A2 liposome hydrolysis, fluorescence | inhibition, % at 12.2 µM | actives 0.56% (n = 370,000) | AID 743126;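 active means inhibition above mean plus 3 SD of compounds lying within the high and low control bounds, cut at about 19% in these data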;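 further: 0% = median of test compound wells and 100% = no enzyme DMSO wells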
hGIII sPLA2 conf = human GIII-sPLA2 inhibition, confirmation | recombinant hGIII-sPLA2, BODIPY PC-A2 QFRET fluorescence | actives 34% (n = 2,000) | inhibition, % at 12.2 µM | shares compounds with HGIII-sPLA2 inh | AID 743280;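 active means mean inhibition across triplicates above the hit cutoff set in the earlier primary screen, cut at about 19% in these data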;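 further: 0% = enzyme with DMSO and 100% = DMSO wells lacking enzyme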
535nm interf = counter-screen for HGIII-sPLA2 inhibitors: 535nm fluorescence interference | shares compounds with HGIII-sPLA2 inh | BODIPY FL product fluorescence interference, QFRET | inhibition, % at 12.2 µM | actives 8.5% (n = 2,000) | AID 743282;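 active means average inhibition above the solvent-only control mean plus 3 SD, cut at about 6% in these data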;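 further: 0% = DMSO with substrate plus product and 100% = DMSO with substrate alone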
Active calls of the source: *; . = no result shown; ! = repeats disagree.

SMILES	MT1-MMP act inh	Efflux pump inh	H9c2 TAG inh	HGIII-sPLA2 inh	hGIII sPLA2 conf	535nm interf
O=C(O)c1ccc(-[n+]2c(-c3ccccc3)cc(-c3ccccc3)cc2-c2ccccc2)cc1	0	0	4	-1	.	.
O=P(OCCCl)(OCCCl)OCCCl	.	.	.	0	.	.
NNCc1ccccc1	5	.	3	20*!	-1	-4
c1ccc(CNC2CCCCCCC2)cc1 (tested in a mixture with another compound)	-3	.	-4	0	.	.
CCCOC(=O)c1ccc(-[n+]2c(-c3ccccc3)cc(-c3ccccc3)cc2-c2ccccc2)cc1	10	0	11	26*	15	-44
COc1ccccc1CCNC1CCCC(C)C1 (stereo not given)	3	0	.	23*	0	-17
O=C(NC1CCCCC1)N1Cc2cc(Br)ccc2-n2nncc2C1	.	.	.	-3	.	.
COc1ccc([C@@H]2C[C@H]3[C@@H](CN2)CON3C)cc1	.	.	.	-1	.	.
